In brackets after ≈: the same amount, converted by molar mass.
How the values were obtained:
Helicobacter pylori [1] = assay: Antibacterial activity against metronidazole-resistant Helicobacter pylori assessed as inhibition zone diameter at 16 ug/disk after 3-5 days by paper disk diffusion assay; assay type: functional
How it was run: (§1)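 Filter paper disks (6 mm) loaded with compound in 40 μL methanol, dried, placed on Mueller–Hinton agar with 7% defibrinated horse blood pre-inoculated with H. pylori suspension (2 McFarland, 10⁷-10⁸ CFU/mL; 48 h cultures checked for coccoid forms); incubated microaerophilically (5% O2, 15% CO2, 80% N2) at 37 °C for 3–5 days; mean inhibition zone diameter (mm) of triplicates.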

Escherichia coli = assay: Antibacterial activity against Escherichia coli ATCC 8739 after 18 hrs by serial dilution method; assay type: functional; conditions: ATCC 8739, 18 h
How it was run: (§2)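 Agar dilution MIC. Compound stock diluted with water, then serially doubled in melted Mueller–Hinton agar to 64, 32, 16 and 8 µg/mL. Plates inoculated with 1-5 × 10^4 CFU and incubated 18 h at 37 °C. MIC is the lowest concentration giving no visible growth.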

Nannizzia gypsea = assay: Antifungal activity against Microsporum gypseum PTCC 5070 after […] by agar dilution method; assay type: functional
How it was run: (§3)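 Agar dilution on Sabouraud dextrose agar. Compound stocks in DMSO. Inocula about 10^5 CFU/mL from log-phase broth cultures. Plates run in triplicate at 30 °C: about 24–48 h for yeasts, about 72 h for moulds, about 168 h for dermatophytes. MIC is the lowest concentration with no visible growth on the plate.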

Helicobacter pylori [2] = assay: Antibacterial activity against metronidazole-sensitive Helicobacter pylori assessed as inhibition zone diameter at 8 ug/disk after 3-5 days by paper disk diffusion assay; assay type: functional
How it was run: (§4)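 Filter-paper disk diffusion (6 mm disks), with the compound applied in 40 µL methanol and dried. Disks placed on Mueller–Hinton agar with 7% defibrinated horse blood, inoculated with 48 h H. pylori clinical-isolate suspension at 2 McFarland (10^7-10^8 CFU/mL). Incubated 3–5 days at 37 °C microaerophilically (5% O2, 15% CO2, 80% N2). Mean inhibition-zone diameter (mm) from triplicates.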

Helicobacter pylori [3] = assay: Antibacterial activity against metronidazole-sensitive Helicobacter pylori assessed as inhibition zone diameter at 16 ug/disk after 3-5 days by paper disk diffusion assay; assay type: functional; how it was run: as §1
Klebsiella pneumoniae = assay: Antibacterial activity against Klebsiella pneumoniae ATCC 10031 after 18 hrs by serial dilution method; assay type: functional; conditions: ATCC 10031, 18 h; how it was run: as §2
Helicobacter pylori [4] = assay: Antibacterial activity against Helicobacter pylori isolate assessed as inhibition zone diameter at 2 ug/disk after 3-5 days by paper disk diffusion assay; assay type: functional; how it was run: as §4
Candida albicans = assay: Antifungal activity against Candida albicans PTCC 5027 after 72 hrs by agar dilution method; assay type: functional
Helicobacter pylori [5] = assay: Antibacterial activity against metronidazole-resistant Helicobacter pylori assessed as inhibition zone diameter at 8 ug/disk after 3-5 days by paper disk diffusion assay; assay type: functional; how it was run: as §1
Saccharomyces cerevisiae = assay: Antifungal activity against Saccharomyces cerevisiae PTCC 5177 after 72 hrs by agar dilution method; assay type: functional
Helicobacter pylori [6] = assay: Antibacterial activity against Helicobacter pylori isolate assessed as inhibition zone diameter at 0.5 ug/disk after 3-5 days by paper disk diffusion assay; assay type: functional; how it was run: as §4
Helicobacter pylori [7] = assay: Antibacterial activity against Helicobacter pylori isolate assessed as inhibition zone diameter at 1 ug/disk after 3-5 days by paper disk diffusion assay; assay type: functional; how it was run: as §4
Helicobacter pylori [8] = assay: Antibacterial activity against Helicobacter pylori isolate assessed as inhibition zone diameter at 8 ug/disk after 3-5 days by paper disk diffusion assay; assay type: functional; how it was run: as §4
Helicobacter pylori [9] = assay: Antibacterial activity against Helicobacter pylori isolate assessed as inhibition zone diameter at 32 ug/disk after 3-5 days by paper disk diffusion assay; assay type: functional; how it was run: as §4
Staphylococcus aureus = assay: Antibacterial activity against Staphylococcus aureus ATCC 6538P after 18 hrs by serial dilution method; assay type: functional; how it was run: as §2
Helicobacter pylori [10] = assay: Antibacterial activity against Helicobacter pylori isolate assessed as inhibition zone diameter at 16 ug/disk after 3-5 days by paper disk diffusion assay; assay type: functional; how it was run: as §4
[11] = tested on: Staphylococcus epidermidis; assay: Antibacterial activity against Staphylococcus epidermidis ATCC 12228 after 18 hrs by serial dilution method; assay type: functional; conditions: ATCC 12228, 18 h; how it was run: as §2
[12] = Cytotoxicity against mouse NIH/3T3 cells after 72 hrs by MTT assay; assay type: cell-based; conditions: NIH3T3, 72 h
How it was run: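 NIH/3T3 mouse fibroblasts in exponential phase trypsinized and seeded at 5×10^4 cells/mL, then given serially diluted compound in triplicate and incubated 72 h. MTT (5 mg/mL solution) added for 1 h, formazan dissolved in DMSO, absorbance read at 492 nm. IC50 calculated from dose-response curves versus untreated controls, as mean ± SD of triplicates.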

Helicobacter pylori [13] = assay: Antibacterial activity against metronidazole-resistant Helicobacter pylori assessed as inhibition zone diameter at 32 ug/disk after 3-5 days by paper disk diffusion assay; assay type: functional; how it was run: as §1
Aspergillus niger = assay: Antifungal activity against Aspergillus niger PTCC 5012 after 72 hrs by agar dilution method; assay type: functional; how it was run: as §3
Helicobacter pylori [14] = assay: Antibacterial activity against metronidazole-sensitive Helicobacter pylori assessed as inhibition zone diameter at 32 ug/disk after 3-5 days by paper disk diffusion assay; assay type: functional; how it was run: as §4
Helicobacter pylori [15] = assay: Antibacterial activity against Helicobacter pylori isolate assessed as inhibition zone diameter at 4 ug/disk after 3-5 days by paper disk diffusion assay; assay type: functional; how it was run: as §4

| Structure (SMILES) | MIC (Escherichia coli) | MIC (Nannizzia gypsea) | Activity (Helicobacter pylori [2]) | Activity (Helicobacter pylori [3]) | MIC (Klebsiella pneumoniae) | Activity (Helicobacter pylori [4]) | MIC (Candida albicans) | MIC (Saccharomyces cerevisiae) | Activity (Helicobacter pylori [6]) | Activity (Helicobacter pylori [7]) | Activity (Helicobacter pylori [8]) | Activity (Helicobacter pylori [9]) | MIC (Staphylococcus aureus) | Activity (Helicobacter pylori [10]) | MIC [11] | IC50 [12] | Activity (Helicobacter pylori [13]) | MIC (Aspergillus niger) | Activity (Helicobacter pylori [14]) | Activity (Helicobacter pylori [15]) | further results |
| --- | --- | --- | --- | --- | --- | --- | --- | --- | --- | --- | --- | --- | --- | --- | --- | --- | --- | --- | --- | --- | --- |
| CCS(=O)(=O)CCSc1nnc(-c2ccc([N+](=O)[O-])o2)s1 | > 32 µg/mL | > 32 µg/mL | 37 mm | 43 mm | > 32 µg/mL | 18.3 mm | > 32 µg/mL | > 32 µg/mL | 6.6 mm | 12.6 mm | 29.1 mm | 36.5 mm | > 32 µg/mL | 33.1 mm | 32 µg/mL (≈ 91.6 µM) | 4.2 µg/mL (≈ 12 µM) | 41 mm | > 32 µg/mL | 46 mm | 23.5 mm | Activity (Helicobacter pylori [1]): 34 mm; Activity (Helicobacter pylori [5]): 29 mm |
| CCSCCSc1nnc(-c2ccccc2[N+](=O)[O-])s1 | > 32 µg/mL | > 32 µg/mL | 6 mm | 6 mm | > 32 µg/mL |  | > 32 µg/mL | > 32 µg/mL |  |  |  |  | > 32 µg/mL |  | 32 µg/mL (≈ 97.7 µM) |  |  | > 32 µg/mL | 6 mm |  |  |
| CC1(C)S[C@@H]2[C@H](NC(=O)[C@H](N)c3ccc(O)cc3)C(=O)N2[C@H]1C(=O)O [AMOXICILLIN] |  |  |  |  |  |  |  |  |  | 24.5 mm |  |  |  |  |  |  |  |  |  |  |  |
| CCS(=O)(=O)CCSc1nnc(-c2ccc([N+](=O)[O-])s2)s1 | > 32 µg/mL | > 32 µg/mL | >50 mm | >50 mm | > 32 µg/mL | 31.9 mm | > 32 µg/mL | > 32 µg/mL | 18.2 mm | 24.9 mm | 44.2 mm | 47.6 mm | > 32 µg/mL | 46.7 mm | 32 µg/mL (≈ 87.6 µM) | 11.6 µg/mL (≈ 31.7 µM) |  | > 32 µg/mL | >50 mm | 37.5 mm |  |
| CCSCCSc1nnc(-c2ccc([N+](=O)[O-])s2)s1 | > 32 µg/mL | > 32 µg/mL | 50 mm | 50 mm | > 32 µg/mL | 28.9 mm | > 32 µg/mL | > 32 µg/mL | 16.8 mm | 22.9 mm | 44.4 mm | 47.2 mm | > 32 µg/mL | 47 mm | 32 µg/mL (≈ 96 µM) | 4.5 µg/mL (≈ 13.5 µM) |  | > 32 µg/mL | 50 mm | 37.1 mm |  |
| CCS(=O)(=O)CCSc1nnc(-c2ncc([N+](=O)[O-])n2C)s1 | > 32 µg/mL | > 32 µg/mL | 35 mm | 40 mm | > 32 µg/mL | 16.5 mm | > 32 µg/mL | > 32 µg/mL | 8.5 mm | 11.9 mm | 29.7 mm | 40.7 mm | > 32 µg/mL | 35.8 mm | 32 µg/mL (≈ 88 µM) | 100 µg/mL (≈ 275 µM) |  | > 32 µg/mL | 47 mm | 23.4 mm | Activity (Helicobacter pylori [5]): 36 mm |
| CCS(=O)(=O)CCSc1nnc(-c2cccc([N+](=O)[O-])c2)s1 | > 32 µg/mL | > 32 µg/mL | 6 mm | 6 mm | > 32 µg/mL |  | > 32 µg/mL | > 32 µg/mL |  |  |  |  | > 32 µg/mL |  | 32 µg/mL (≈ 89 µM) |  | 25 mm | > 32 µg/mL | 26 mm |  |  |
| CCSCCSc1nnc(-c2cccc([N+](=O)[O-])c2)s1 | > 32 µg/mL | > 32 µg/mL | 6 mm | 6 mm | > 32 µg/mL |  | > 32 µg/mL | > 32 µg/mL |  |  |  |  | > 32 µg/mL |  | 32 µg/mL (≈ 97.7 µM) |  |  | > 32 µg/mL | 9 mm |  |  |
| Cc1ncc([N+](=O)[O-])n1CCO [METRONIDAZOLE] |  |  | 18 mm | 23 mm |  | 7.5 mm |  |  | 6 mm | 6 mm | 16.3 mm | 20.7 mm |  | 18.4 mm |  |  | 14 mm |  | 27 mm | 8.75 mm | Activity (Helicobacter pylori [1]): 12 mm; Activity (Helicobacter pylori [5]): 11 mm |
| CCS(=O)(=O)CCSc1nnc(-c2ccccc2[N+](=O)[O-])s1 | > 32 µg/mL | > 32 µg/mL | 6 mm | 9 mm | > 32 µg/mL |  | > 32 µg/mL | > 32 µg/mL |  |  |  |  | > 32 µg/mL |  | 32 µg/mL (≈ 89 µM) |  | 13 mm | > 32 µg/mL | 15 mm |  |  |
| CCS(=O)(=O)CCSc1nnc(-c2ccc([N+](=O)[O-])cc2)s1 | > 32 µg/mL | > 32 µg/mL | 19 mm | 24 mm | > 32 µg/mL |  | > 32 µg/mL | > 32 µg/mL |  |  |  |  | > 32 µg/mL |  | 32 µg/mL (≈ 89 µM) |  | 27 mm | > 32 µg/mL | 30 mm |  |  |
| CCSCCSc1nnc(-c2ccc([N+](=O)[O-])cc2)s1 | > 32 µg/mL | > 32 µg/mL | 6 mm | 16 mm | > 32 µg/mL |  | > 32 µg/mL | > 32 µg/mL |  |  |  |  | > 32 µg/mL |  | 32 µg/mL (≈ 97.7 µM) |  |  | > 32 µg/mL | 20 mm |  |  |

Source: ChEMBL document CHEMBL1143078, “Synthesis and anti-Helicobacter pylori activity of 5-(nitroaryl)-1,3,4-thiadiazoles with certain sulfur containing alkyl side chain” (Bioorg Med Chem Lett, 2008)
